Only some compounds are listed: those with a hit (about 2.7% of all), similar ones and a draw of the others.
pPAFAH FP inh – inhibitors of human plasma PAF acetylhydrolase (pPAFAH); recombinant pPAFAH, FP-rhodamine probe fluorescence polarization; actives 1.5% (n = 330,000); AID 463082; inhibition, % at 3.39 µM;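 active = inhibition above the mean inhibition across the screen plus 3 SD, cut at about 25% in these data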;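 also: inhibitors block binding of the rhodamine activity-based probe so polarization drops; 0% = enzyme with DMSO and 100% = wells lacking pPAFAH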
Target sequence (Q13093 whole entry, looked up): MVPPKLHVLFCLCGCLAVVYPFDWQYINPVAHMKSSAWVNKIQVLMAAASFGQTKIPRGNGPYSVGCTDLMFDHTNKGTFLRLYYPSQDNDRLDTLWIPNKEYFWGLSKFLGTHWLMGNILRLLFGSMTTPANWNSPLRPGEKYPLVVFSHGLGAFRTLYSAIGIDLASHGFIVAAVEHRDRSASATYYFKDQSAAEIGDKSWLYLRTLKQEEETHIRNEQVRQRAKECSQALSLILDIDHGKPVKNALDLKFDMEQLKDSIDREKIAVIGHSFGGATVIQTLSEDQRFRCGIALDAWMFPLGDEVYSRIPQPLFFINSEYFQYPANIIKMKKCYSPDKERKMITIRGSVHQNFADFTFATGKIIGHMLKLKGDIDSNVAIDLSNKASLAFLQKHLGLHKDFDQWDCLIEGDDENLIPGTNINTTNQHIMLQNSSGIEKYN
PAFAH2 FP inh – inhibitors of human PAFAH2 | inhibition, % at 3.39 µM | actives 0.99% (n = 340,000) | Q99487 | AID 492956 | recombinant PAFAH2, FP-rhodamine activity probe, fluorescence polarization;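 active = inhibition above the mean over all tested compounds plus 3 SD, cut at about 30% in these data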;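 also: inhibitors block probe labeling of enzyme so polarization drops; 0% = enzyme with DMSO and 100% = wells lacking PAFAH2 protein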
PAFAH1B2 inh – PAFAH1B2 (human) inhibition. recombinant PAFAH1B2, FP-rhodamine activity probe, fluorescence polarization. P68402. inhibition, % at 3.39 µM. actives 1.2% (n = 340,000). AID 492953;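 active = inhibition above the mean of all tested compounds plus 3 SD, cut at about 24% in these data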;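 also: 0% = enzyme with DMSO and 100% = wells lacking PAFAH1B2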
ARFGAP1 inh – inhibitors of rat ARFGAP1. Q62848. Arfgap1-stimulated ARF1 GTP hydrolysis, GDP FP detection. inhibition, % at 16.5 µM. actives 0.26% (n = 360,000);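 active = inhibition above a per-plate limit, mean inhibition of low control wells plus 3 SD, cut at about 25% in these data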;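 also: 0% = DMSO wells with enzyme and 100% = wells lacking Arfgap1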
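Assay system: purified rat His6-Arfgap1 residues 1-136 (GAP domain); Reagent: human Δ17 ARF1 bound to GTP; Dosing: 16.5 µM single point, 1.26% DMSO; Times: GTP hydrolysis reaction 2 h at 25 °C; Signal: FP, GDP Alexa 633 tracer displaced from anti-GDP antibody, 620/688 nm; Measure: % inhibition from polarization.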
ASAP1 GAP inh – inhibitors of human ASAP1 ArfGAP activity. AID 624377. inhibition, % at 16.5 µM. ASAP1-stimulated ARF1 GTP hydrolysis, GDP FP detection. actives 0.19% (n = 360,000). Q9ULH1; in the data active = inhibition above about 25%;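 also: 0% = vehicle with enzyme and substrate and 100% = no enzyme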
PAFAH1B3 FP inh – inhibitors of human PAFAH1B3; Q15102; recombinant PAFAH1B3, FP-rhodamine probe, fluorescence polarization; inhibition, % at 3.39 µM; actives 0.28% (n = 340,000); AID 492972;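 active = inhibition above the screen-wide average of all tested compounds plus 3 SD, cut at about 25% in these data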;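 also: 0% = enzyme with DMSO only and 100% = wells lacking PAFAH1B3 protein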
Target sequence (Q15102 whole entry, looked up): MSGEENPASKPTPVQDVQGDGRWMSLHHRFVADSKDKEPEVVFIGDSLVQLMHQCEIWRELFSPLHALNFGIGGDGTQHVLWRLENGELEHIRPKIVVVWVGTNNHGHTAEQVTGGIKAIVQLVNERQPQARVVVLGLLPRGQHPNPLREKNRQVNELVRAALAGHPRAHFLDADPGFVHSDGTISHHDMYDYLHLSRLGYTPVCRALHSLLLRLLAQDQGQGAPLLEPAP
The depositor's hits bear a star; . = no result given.

SMILES | pPAFAH FP inh | PAFAH2 FP inh | PAFAH1B2 inh | ARFGAP1 inh | ASAP1 GAP inh | PAFAH1B3 FP inh
COc1ccccc1-c1noc2c1C(=O)N(C(=O)OC(C)(C)C)CC2 | . | . | . | 7 | -1 | .
O=C(O)c1[nH]c2ccccc2c1C(c1cc(Br)ccc1O)c1c(C(=O)O)[nH]c2ccccc12 | 15 | 13 | 94* | -27 | -19 | 3
CCOC(=O)c1c(C)oc2c1cc(NS(=O)(=O)c1ccc(C(=O)O)cc1)c1ccccc12 | 29* | 10 | 4 | -7 | -9 | 7
CC(C)(C)c1ccc(NC(=O)COC(=O)C2=COCCO2)cc1 | 9 | 22 | 1 | 1 | -13 | 8
COC(=O)C1=C(C)N(C)C(=NCc2cccc(C(F)(F)F)c2)NC1c1ccc(C(F)(F)F)cc1 (stereo not drawn) | . | . | . | 2 | 19 | .
Cc1ccc(CSc2nnc(CNc3ccc(F)cc3)o2)cc1 | 9 | 6 | 26* | -2 | 10 | 2
O=S1(=O)N[C@@H](Cc2ccccc2)COc2cccc(N3CCCCC3)c21 | . | . | . | 13 | -9 | .
NC(=O)c1c(N)[nH]c(C(=O)c2ccccc2)c1-c1ccccc1 | . | . | . | 4 | -5 | .
O=C(COC(=O)CC1CC2CCC1C2)Nc1cc([N+](=O)[O-])ccc1F (stereo not drawn) | 18 | 49* | 42* | 12 | -4 | 10
CC(C)C(C(=O)Nc1nccs1)c1ccc(Cl)cc1 (stereo not drawn) | 0 | 10 | 36* | 0 | 4 | 8
Cc1ccccc1N=Cc1cccc(O)c1O | 32* | 3 | 9 | . | . | 2
O=C(CSCc1ccc(Cl)cc1Cl)Nc1ccc(O)cc1C(=O)O | 0 | -2 | 28* | -2 | -9 | -1
CCC(C)Nc1nc(-c2c[nH]c3ccccc23)cs1 (stereo not drawn) | 8 | -7 | -3 | 32* | 22 | 7
N#C/C(=C(/O)c1ccccc1F)c1nc2cc(C(F)(F)F)ccc2s1 | 2 | 25 | 82* | -6 | 12 | 11
CCc1nc2ccc(C(=O)Nc3ccc(NC(C)=O)cc3)cc2nc1CC | 1 | -4 | 3 | 5 | 1 | 2
CCCCCCCCN1[C@@H](CC(=O)O)c2ccc(C(F)(F)F)cc2S1(=O)=O | 11 | 14 | 31* | 6 | -6 | 1
CNC(=O)CSc1nc2cc(S(=O)(=O)Nc3ccc(OC)cc3)ccc2o1 | 27* | 1 | 4 | 8 | -8 | 1
O=C(CSc1nc2ccccc2s1)CSc1nc2ccccc2s1 | 27* | -6 | -7 | 12 | -6 | 4
CCc1ccc(NC(=O)c2noc3c2CCCCC3)cc1 | -3 | -3 | 4 | -2 | -7 | 10
COC(=O)C(Cc1ccc(O)cc1)NS(=O)(=O)Cc1ccccc1 (stereo not drawn) | . | . | . | -4 | -5 | .
Cc1ccc([C@H]2C(C(=O)O)=C[C@@H](C(C)(C)C)N2S(=O)(=O)c2ccc(C)cc2)cc1 | 2 | 5 | 24* | -14 | -10 | 1
O=C1c2ccccc2C(=O)c2c(Nc3ccc(CCO)cc3)ccc(O)c21 | 31* | 11 | -1 | -3 | 0 | 12
CC1CCc2sc(C(=O)N3CCN(c4ncccn4)CC3)cc2C1 (stereo not drawn) | 28* | 5 | 0 | 5 | 15 | -7
CC(=O)Nc1ccc(Nc2nc(-c3cc4ccccc4oc3=O)cs2)cc1 | . | 8 | 7 | -5 | 7 | 12
COc1ccc(Cl)cc1-c1cc(C(=O)Nc2ccc(C)c(NS(C)(=O)=O)c2)[nH]n1 | . | . | . | 8 | 2 | .
SMILES | pPAFAH FP inh | PAFAH2 FP inh | PAFAH1B2 inh | ARFGAP1 inh | ASAP1 GAP inh | PAFAH1B3 FP inh
Cc1cc(NC(=O)Cc2cn(C)c3ccccc23)ccc1Oc1cccnc1 | . | . | . | -6 | 9 | .
O=C(CNS(=O)(=O)c1ccccc1)NCC(=O)OCc1ccc(Cl)cc1 | 5 | -2 | 27* | 4 | 4 | 0
COc1cc(/C=C/C(=O)OCC(=O)Nc2ccc(NC(C)=O)cc2)cc(S(=O)(=O)N2CCc3ccccc32)c1OC | 2 | 3 | -4 | 8 | 7 | 10
CC(C)(C)c1sc(N)nc1-c1ccccc1 | 9 | -9 | 27* | -3 | 0 | 4
C#CCNC(=O)C[C@H]1C[C@@]2(C(=O)OC)C(=C[C@H](C(C)(C)C)O[C@@H]2C)N(CCC2=CCCCC2)C1=O | . | . | . | 7 | -8 | .
CC(=O)c1ccc2c(c1)C1C=CCC1C(C(=O)O)N2 (stereo not drawn) | . | . | . | -8 | -11 | .
Cc1cc(C)c(S(=O)(=O)c2ccccc2Cl)c(Cl)n1 | -9 | . | . | -21 | -1 | .
N#Cc1c(NC(=O)C2CC=CCC2C(=O)O)sc2c1CCCCCC2 (stereo not drawn) | -2 | 6 | 45* | 4 | 1 | 4
O=C1c2cccc3cccc(c23)C(=O)N1OS(=O)(=O)c1ccccc1 | 5 | 16 | 0 | 1 | -18 | 2
CCc1sc(C(=O)Nc2ccc3c(c2)OCCO3)cc1Br | 10 | -7 | 7 | -5 | 10 | 4
O=S(=O)(NCc1ccc(Cl)cc1)c1ccc(Cl)nc1 | 5 | -5 | 34* | 4 | -3 | 5
CCN(c1ccc(OC)cc1)S(=O)(=O)c1ccc2c(c1)CCN2C(=O)CCC(=O)O | -3 | -6 | 3 | -10 | 11 | -10
CSCCC(C(=O)Nc1c(C)cccc1C)N1CCN(c2ccc(C(F)(F)F)cn2)CC1 (stereo not drawn) | . | . | . | -4 | 7 | .
C[C@H](CO)N1C[C@H](C)[C@H](CN(C)C(=O)Nc2cccc3ccccc23)Oc2ncc(Br)cc2C1=O | . | . | . | 1 | 2 | .
CN(Cc1ccc(F)cc1)C(=O)c1cccc(NS(=O)(=O)c2ccccc2)c1 | 25* | 4 | 13 | 4 | 8 | -2
O=C(COC(=O)[C@@H]1CCCN1C(=O)c1cccs1)Nc1cccc([N+](=O)[O-])c1 | 9 | 8 | 1 | -8 | -6 | 8
Cc1cc(Cl)ccc1C(=O)C1CCCN(C(=O)c2ccc3ncccc3c2)C1 (stereo not drawn) | 25* | -4 | -1 | -11 | -8 | 12
O=C(NCc1ccc(F)cc1)C(=O)NCC1OCCCN1S(=O)(=O)c1cccs1 (stereo not drawn) | 7 | -14 | 30* | -2 | -4 | 2
Cc1ccccc1-n1c(SCC(=O)Nc2c(C)cccc2C)nc(O)cc1=O | 31* | -8 | 2 | 4 | -2 | 3
CC(=O)Nc1ccc(/C(N=Nc2ccccc2)=N/N=C(N)N)cc1 | . | -2 | 8 | -4 | 7 | 14
CCN(CC)C(=O)CSc1nc(O)cc(=O)n1-c1ccccc1OC | 25* | 0 | 4 | . | . | -5
CCOc1ccccc1C(=O)NCC(=O)NNC(=O)c1cccc(S(=O)(=O)Nc2ccc(OC)cc2)c1 | 26* | 4 | 5 | 4 | -9 | 7
CC(C)CNC(=O)COC(=O)c1ccc2c(c1)C(=O)N(Cc1ccco1)C2=O | 27* | 5 | 0 | -11 | -7 | 0
Clc1ccc(CCNc2nc3ccccc3s2)cc1 | 2 | 10 | 27* | 1 | -11 | 1

Compound activity (PubChem BioAssay)
